High-throughput results (PubChem)
MC4R antag cAMP: MC4R antagonists of cAMP signaling, primary screen, cell-based, TR-FRET, antagonist arm of biased-ligand search. Melanocortin receptor 4 (Homo sapiens), P32245. MC4R-expressing cells, MTII-stimulated cAMP, LANCE TR-FRET. inhibition, % at 6.5 µM. actives 0.48% (n = 360,000). AID 540295, 2011;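 active = inhibition above its plate's cutoff, the mean of tested wells on that plate plus 3 SD, cut at about 29% in these data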;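 also: 0% = Melanotan II alone and 100% = Melanotan II plus saturating MCL0020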
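material = U2OS cells stably expressing human melanocortin 4 receptor (MC4R) | also added = Melanotan II challenge | dosing = single nominal compound dose of 6.5 µM | detection = TR-FRET with Eu-cAMP and labeled anti-cAMP, 671 nm | replication = singlicate | timing = compound 30 min, challenge 1 h, detection 1 h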
TAAR1 agonist: human TAAR1 agonists, primary screen, Fluo-8 calcium fluorescence, CHO RD-HGA16 cells; AID 624467, 2012; Trace amine-associated receptor 1 (Homo sapiens), Q96RJ0; vehicle wells 0%, saturating PEA agonist 100%; actives 0.99% (n = 360,000); activation, % at 3 µM;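 active = activation above the mean activation of all test compounds in the run plus 3 SD, cut at about 38% in these data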
Target sequence (Q96RJ0 whole entry, looked up): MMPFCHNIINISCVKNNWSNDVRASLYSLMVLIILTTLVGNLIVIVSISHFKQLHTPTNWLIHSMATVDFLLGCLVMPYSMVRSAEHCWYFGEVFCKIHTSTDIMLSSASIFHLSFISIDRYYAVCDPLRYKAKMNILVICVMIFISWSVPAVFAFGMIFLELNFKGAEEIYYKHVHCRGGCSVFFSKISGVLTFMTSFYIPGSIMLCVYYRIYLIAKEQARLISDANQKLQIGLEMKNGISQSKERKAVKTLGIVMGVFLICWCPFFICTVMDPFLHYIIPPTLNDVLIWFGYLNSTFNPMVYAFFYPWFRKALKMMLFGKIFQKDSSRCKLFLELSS
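Repeats: no replicates (n 1) | Material: CHO-derived RD-HGA16 cells with stable Gα16 and human TAAR1 | Technique: Kinetic Fluo-8 calcium fluorescence | Schedule: 17-24 h seeding, 75 min 37 °C dye, 30 min RT | Evaluation: % activation from peak over basal fluorescence ratio, DMSO-to-PEA scaled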
TAAR1 antag: human TAAR1 antagonists, primary screen, Fluo-8 calcium fluorescence, CHO RD-HGA16 cells; actives 1.5% (n = 360,000); Trace amine-associated receptor 1 (Homo sapiens), Q96RJ0; inhibition, % at 3 µM; antagonist;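 active = inhibition above a per-plate cutoff, the mean inhibition of test compounds on that plate plus 3 SD, cut at about 49% in these data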;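 also: 0% = DMSO plus EC80 beta-PEA response and 100% = DMSO alone without agonist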
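Material: CHO RD-HGA16 cells bearing hTAAR1; compound dosing: one-point dosing, 3 µM nominal final; schedule: dye loading 75 min at 37 °C, then 30 min room temperature; measured by: calcium fluorescence with Fluo-8; control set: vehicle and agonist controls; replication: n of 1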
Beta2AR agonist: beta2AR agonists driving receptor internalization, primary screen, cell-based, FAP fluorogen, flow cytometry; Am2.2-beta2AR cells; response, % (concentration not given with the values); actives 0.43% (n = 340,000);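 active = response above a set limit, near 3 SD of response in nonfluorescent compounds, cut at about 42% in these data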
m5-HT2A agonist: mouse Htr2a agonists via beta-arrestin recruitment, primary screen, cell-based, luminescence. actives 0.66% (n = 360,000). activation, % at 7.6 µM. 5-hydroxytryptamine receptor 2A (Mus musculus), P35363. CHO-K1 mHTR2A beta-arrestin complementation; percent of 30 µM serotonin response. AID 624169, 2012;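 active = activation above a run cutoff, the mean activation of all tested compounds plus 3 SD, cut at about 14% in these data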;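 also: 0% = plate median of compound wells and 100% = 30 µM serotonin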
MC4R barr agon: MC4R agonists recruiting beta-arrestin, primary screen, cell-based, luminescence, agonist arm of biased-ligand search; activation, % at 8.9 µM; actives 0.98% (n = 360,000); Melanocortin receptor 4 (Homo sapiens), P32245; AID 540308, 2011; U2OS MC4R beta-arrestin complementation; percent of melanotan II response, DMSO zero;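 active = activation above a per-plate cutoff, the mean activation of sample wells on that plate plus 3 SD, cut at about 8% in these data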
cAMP nonselect: nonselective cAMP signaling inhibitors, parental cells, counter-screen for MC4R biased antagonist project, cell-based, TR-FRET, U2OS, forskolin, triplicate | inhibition, % at 6.5 µM | AID 602193, 2012 | actives 26% (n = 1,600) | LANCE TR-FRET | shares compounds with MC4R antag cAMP;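 active = mean inhibition over triplicates above the low-control well mean plus 3 SD, set per campaign, cut at about 13% in these data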;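 also: signal is single emission at 671 nm which falls as cellular cAMP rises; 0% = forskolin-stimulated wells and 100% = buffer without forskolin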
MC4R cAMP antag: MC4R cAMP antagonists, retest, confirmation, cell-based, TR-FRET; shares compounds with MC4R antag cAMP; actives 27% (n = 1,600); inhibition, % at 6.5 µM; MC4R-expressing cells, MTII-stimulated cAMP; in the data active = inhibition above about 29%;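 also: 0% = agonist stimulated wells alone and 100% = agonist stimulated wells plus saturating reference antagonist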
MC4R barr conf: MC4R beta-arrestin agonists, retest, confirmation, cell-based, luminescence, U2OS. shares compounds with MC4R barr agon. U2OS MC4R beta-arrestin recruitment; scaled DMSO 0%, Melanotan II 100%. activation, % at 8.9 µM. actives 31% (n = 2,400);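 active = mean activation across replicates above the hit cutoff set in the earlier primary screen, cut at about 8% in these data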
MOR DOR agonist: agonists of MOR-DOR heterodimerization, counter-screen for MC4R biased agonist project, cell-based, luminescence; actives 5.8% (n = 2,400); AID 602194, 2012; shares compounds with MC4R barr agon; activation, % at 9.2 µM; U2OS PathHunter beta-arrestin, beta-gal luminescence; percent of deltorphin B response, DMSO zero;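 active = mean activation across replicates exceeds the hit threshold derived in the earlier primary screen, cut at about 18% in these data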;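 also: 100% = deltorphin B at 0.9 µM final and 0% = DMSO alone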
MOR ag counter: OPRM1 agonists via beta-arrestin recruitment, confirmation, counter-screen for mouse HTR2A agonist project, cell-based, luminescence, single concentration | actives 5.3% (n = 2,300) | activation, % at 9.3 µM | shares compounds with m5-HT2A agonist | U2OS OPRM1 beta-arrestin PathHunter; DMSO 0%, DAMGO 9.3 µM 100%;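 active = mean activation above the mean of DMSO-only wells plus 3 SD, cut at about 0.5% in these data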
HTR2A ag conf: mouse HTR2A agonists, beta-arrestin recruitment, confirmation, cell-based, luminescence, CHO-K1 PathHunter, triplicate | shares compounds with m5-HT2A agonist | DMSO 0%, 30 µM serotonin 100% | activation, % at 7.6 µM | actives 19% (n = 2,300) | AID 624381, 2012;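 active = mean activation across triplicates above the hit threshold derived in the original primary screen, cut at about 15% in these data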
The depositor's hits bear a star; x = not tested or not shown. A selection: hits, their analogues and other compounds. The true share with any hit is near 4.3%.

SMILES	MC4R antag cAMP	TAAR1 agonist	TAAR1 antag	Beta2AR agonist	m5-HT2A agonist	MC4R barr agon	cAMP nonselect	MC4R cAMP antag	MOR ag counter	HTR2A ag conf	others
O=C(Nc1ccccc1-c1nc2ccccc2[nH]1)c1ccc(N2C(=O)CCC2=O)cc1	35.3*	18.6	50.4*	-6.8	3.9	10.3*	-0.9	26.8	x	x	MC4R barr conf=2.3;MOR DOR agonist=10.1
Cc1cccc(C)c1NC(=O)c1sc(N)nc1-c1ccccc1	29.9*	-0.8	17.1	5.4	19.4*	1.3	-2.9	5.4	0.2	-2.0
CCOC(=O)C1=C(CN2CCN(C(=O)c3ccco3)CC2)NC(=O)NC1c1ccc(OC)cc1 (centres undefined)	-1.4	4.8	-31.4	-10.4	0.0	-1.5	x	x	x	x
C[C@@H]1ON(C)[C@H]2C[C@H]3c4[nH]c5cccc(-c6ccccc6F)c5c4CCN3C(=O)[C@@H]12	x	7.2	23.8	x	x	x	x	x	x	x
Oc1ccc(C=NNC(=S)Nc2cccnc2)nc1	-4.6	4.5	0.6	-4.0	0.7	-0.8	x	x	x	x
COCCN1C[C@@H](CO)O[C@@H](n2cnc3c(N4CCN(c5ccccc5)CC4)ncnc32)C1	14.8	1.2	-28.9	x	2.3	0.9	x	x	x	x
COc1ccc2oc(=O)c(-c3csc(Nc4cccc(O)c4)n3)cc2c1	30.1*	-0.9	39.4	17.3	0.3	13.2*	5.0	1.8	x	x	MC4R barr conf=27.9*;MOR DOR agonist=4.5
COc1ccc(/C=C/C(=O)NC(=S)NCC2CCCO2)cc1 (centres undefined)	15.1	4.3	11.4	4.2	-2.0	-1.6	x	x	x	x
CN1CCc2c(sc(/N=C/c3cc(Cl)ccc3O)c2C#N)C1	39.1*	-0.2	0.2	22.1	19.3*	-0.8	1.4	3.7	-0.6	65.5*
CC(=O)Nc1cc(-c2ccncc2)cn2c(-c3ccccc3)cnc12	6.1	-1.6	0.8	x	-0.8	1.5	x	x	x	x
O=C(COC(=O)C1CCC1)NCCc1ccc(Cl)cc1Cl	5.2	-3.8	0.1	-0.6	-4.0	-3.4	x	x	x	x
COc1ccc(-c2cc(-c3nc4ccccn4c3NCc3ccccc3)ccc2OC)cc1	37.5*	19.8	87.5*	66.0*	32.6*	3.3	8.5	34.2*	1.4*	29.4*
